Assay results from ChEMBL document CHEMBL3259780, “3-Substituted-N-(4-hydroxynaphthalen-1-yl)arylsulfonamides as a novel class of selective Mcl-1 inhibitors: structure-based design, synthesis, SAR, and biological evaluation” (J Med Chem, 2014).
Calls of active or inactive are those of the source. No cut-off for these calls is given here.

Tests used:
[1] = target: T1, Apoptosis regulator Bcl-2 (Homo sapiens, UniProt P10415); assay: Displacement of Flu-BID/FAM-BID from His-tagged BCL2 (1 to 202) (unknown origin) expressed in Escherichia coli BL21(DE3) after 3 hrs by fluorescence polarization assay
T1 sequence (P10415 whole entry): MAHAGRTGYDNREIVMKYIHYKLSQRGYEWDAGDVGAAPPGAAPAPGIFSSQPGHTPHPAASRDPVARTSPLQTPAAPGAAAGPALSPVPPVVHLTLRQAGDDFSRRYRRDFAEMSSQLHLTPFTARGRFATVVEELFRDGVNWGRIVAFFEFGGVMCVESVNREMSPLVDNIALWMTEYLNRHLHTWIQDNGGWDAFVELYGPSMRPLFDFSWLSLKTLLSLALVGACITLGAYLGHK

K562 = assay: Cytotoxicity against human K562 cells assessed as intracellular ATP level after 3 days by CellTiterGlo assay; format: functional, cell-based
Procedure, shortened: (§1)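 Cells in RPMI 1640 with 10% FBS, plated at 0.5 × 10^6 cells/well and exposed to a range of compound concentrations for 3 days. Viability is read as intracellular ATP by CellTiter-Glo luminescence. Growth is expressed as percent of DMSO-treated cells, and IC50 is obtained by nonlinear regression.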

HL-60 [2] = assay: Cytotoxicity against human HL60 cells assessed as intracellular ATP level after 3 days by CellTiterGlo assay; format: functional, cell-based; procedure, shortened: as §1
[3] = target: T2, Induced myeloid leukemia cell differentiation protein Mcl-1 (Homo sapiens, UniProt Q07820); assay: Binding affinity to His-tagged MCL1 (171 to 327) (unknown origin) expressed in Escherichia coli BL21(DE3) assessed as inhibition of MCL1-N-terminal biotin-labeled BIM BH3 peptide interaction after 30 mins by surface plasmon resonance analysis
T2 sequence (Q07820 whole entry): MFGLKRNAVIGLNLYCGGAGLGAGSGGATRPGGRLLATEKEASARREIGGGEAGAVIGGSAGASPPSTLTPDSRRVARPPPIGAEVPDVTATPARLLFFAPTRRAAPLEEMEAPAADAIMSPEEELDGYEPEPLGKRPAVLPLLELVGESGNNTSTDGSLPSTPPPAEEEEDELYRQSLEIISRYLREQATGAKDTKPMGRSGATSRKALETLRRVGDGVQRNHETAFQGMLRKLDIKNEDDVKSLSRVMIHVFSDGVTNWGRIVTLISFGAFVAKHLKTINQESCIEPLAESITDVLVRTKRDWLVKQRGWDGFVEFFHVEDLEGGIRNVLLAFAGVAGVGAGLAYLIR

MV4-11 = assay: Cytotoxicity against human MV4-11 cells assessed as intracellular ATP level after 3 days by CellTiterGlo assay; format: functional, cell-based; procedure, shortened: as §1
Bcl-2-like protein 1 = Bcl-2-like protein 1 (Homo sapiens, UniProt Q07817); assay: Displacement of Flu-BID/FAM-BID from His-tagged BCLX-L (1 to 209) (unknown origin) expressed in Escherichia coli BL21(DE3) after 3 hrs by fluorescence polarization assay
Sequence of Bcl-2-like protein 1 (Q07817 whole entry): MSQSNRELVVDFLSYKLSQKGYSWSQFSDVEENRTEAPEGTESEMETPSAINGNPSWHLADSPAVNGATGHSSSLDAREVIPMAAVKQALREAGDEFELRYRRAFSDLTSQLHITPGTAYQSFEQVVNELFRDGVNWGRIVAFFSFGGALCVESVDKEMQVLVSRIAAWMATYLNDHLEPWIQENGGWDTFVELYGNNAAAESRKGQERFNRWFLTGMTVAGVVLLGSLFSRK

[4] = target: T1, Apoptosis regulator Bcl-2; assay: Inhibition of BCL2 (unknown origin) overexpressed in E-mu-myc transgenic mouse lymphoma cells assessed as induction of cell death after 15 to 18 hrs by flow cytometric analysis; format: cell-based
Procedure, shortened: (§2)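 Eμ-myc transgenic mouse lymphoma cells retrovirally transduced to overexpress Mcl-1 or Bcl-2, seeded at 0.5 × 10^6 cells/well. Cells were treated at varying concentrations for 15–18 h and stained with violet LIVE/DEAD fixable dead-cell dye. Percent stained (dead) cells was measured by flow cytometry. Means ± SEM from 3–7 independent experiments.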

[5] = target: T2, Induced myeloid leukemia cell differentiation protein Mcl-1; assay: Displacement of Flu-BID/FAM-BID from His-tagged MCL1 (171 to 327) (unknown origin) expressed in Escherichia coli BL21(DE3) after 3 hrs by fluorescence polarization assay
[6] = target: T2, Induced myeloid leukemia cell differentiation protein Mcl-1; assay: Inhibition of FITC-labeled MCL1 (unknown origin) after 5 mins by fluorescence polarization assay
[7] = target: Induced myeloid leukemia cell differentiation protein Mcl-1 homolog (Mus musculus) (UniProt P97287); assay: Inhibition of MCL1 in wild-type MEF assessed as induction of BAX/BAK-dependent cell death at 16 uM after 15 hrs by propidium iodide staining-based flow cytometric analysis relative to control
Sequence of Induced myeloid leukemia cell differentiation protein Mcl-1 homolog (Mus musculus) (P97287 whole entry): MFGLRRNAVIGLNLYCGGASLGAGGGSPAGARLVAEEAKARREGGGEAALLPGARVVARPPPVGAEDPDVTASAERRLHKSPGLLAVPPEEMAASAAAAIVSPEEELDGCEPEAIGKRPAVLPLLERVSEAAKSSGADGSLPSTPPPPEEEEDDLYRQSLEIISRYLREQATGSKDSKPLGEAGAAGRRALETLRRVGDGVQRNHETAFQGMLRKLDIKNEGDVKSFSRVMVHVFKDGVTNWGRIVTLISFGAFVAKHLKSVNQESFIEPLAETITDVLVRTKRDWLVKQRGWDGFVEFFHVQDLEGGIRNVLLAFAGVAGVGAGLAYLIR
Procedure, shortened: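 Wild-type and Bax/Bak double-knockout MEFs grown in DMEM with 10% FBS, seeded at 0.5 × 10^6 cells/well and left to adhere. Exposed 15 h to compound, harvested, PBS-washed, stained with 0.025 mg/mL propidium iodide. PI-positive percentage by flow cytometry; significance by unpaired t test.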

HL-60 [8] = assay: Induction of apoptosis in human HL60 cells assessed as caspase-3 activation at 2.5 uM […] by DEVD-AFC-based fluorometric assay; format: functional, cell-based
[9] = target: Induced myeloid leukemia cell differentiation protein Mcl-1 homolog (Mus musculus) (UniProt P97287); assay: Inhibition of MCL1 in BAX/BAK double knock out MEF assessed as induction of cell death at 16 uM after 15 hrs by propidium iodide staining-based flow cytometric analysis relative to control
Procedure, shortened: (§3)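 Wild-type and Bax/Bak double-knockout MEFs were grown in DMEM with 10% FBS, seeded at 0.5 × 10^6 cells/well and allowed to adhere. Cells were exposed to increasing concentrations for 15 h, harvested, washed in PBS and stained with 0.025 mg/mL propidium iodide. PI-positive percentage was measured by flow cytometry. Mean ± SEM, with unpaired t test.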

HL-60 [10] = assay: Induction of apoptosis in human HL60 cells after 20 hrs by annexin V-FITC and propidium iodide staining-based flow cytometric analysis; format: functional, cell-based
Procedure, shortened: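 HL-60 cells at 0.5 × 10^6 cells/well were exposed to compounds at several concentrations for 20 h, then washed in PBS and stained with annexin-V FITC plus PI. Flow cytometry was run within 1 h. Annexin+/PI− counts as early apoptosis and double positive as late. Some runs included a 1 h pretreatment with 100 μM Z-VAD-FMK.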

HL-60 [11] = assay: Induction of apoptosis in human HL60 cells assessed as caspase-3 activation after 20 hrs by DEVD-AFC-based fluorometric assay; format: functional, cell-based
Procedure, shortened: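 HL-60 cells were seeded at 0.5 × 10^6 cells/well and exposed to graded compound concentrations for 20 h. Caspase-3 activity was measured by fluorometric kit assay with DEVD-AFC substrate. Results are expressed as fold change over DMSO-treated cells.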

[12] = target: Induced myeloid leukemia cell differentiation protein Mcl-1 homolog (Mus musculus) (UniProt P97287); assay: Inhibition of MCL1 in wild-type MEF assessed as induction of BAX/BAK-dependent cell death after 15 hrs by propidium iodide staining-based flow cytometric analysis; procedure, shortened: as §3
[13] = target: T1, Apoptosis regulator Bcl-2; settings: lymphoma, 0.1 to 10 uM
[14] = target: T2, Induced myeloid leukemia cell differentiation protein Mcl-1; assay: Inhibition of MCL1 (unknown origin) overexpressed in E-mu-myc transgenic mouse lymphoma cells assessed as induction of cell death at 0.1 to 10 uM after 15 to 18 hrs by flow cytometric analysis; format: cell-based; procedure, shortened: as §2
Homo sapiens = species: Homo sapiens; assay: Selectivity ratio of Ki for His-tagged BCL2 (1 to 202) (unknown origin) to Ki for His-tagged MCL1 (171 to 327) (unknown origin)
Procedure, shortened: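 Buffer 100 mM potassium phosphate pH 7.5 with bovine gamma globulin, azide and 0.01% Triton X-100; 3 h at room temperature. IC50 fitted, then converted to Ki.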

| Structure (SMILES) | IC50 [3] [µM] | Ki [5] [µM] | also measured |
| --- | --- | --- | --- |
| O=C(O)CSc1cc(NS(=O)(=O)c2ccc(Br)cc2)c2ccccc2c1O | 2.4 |  | Ki [1]: 23.8 µM; Activity (K562): Dose-dependent effect; Activity (HL-60 [2]): Dose-dependent effect; Activity (MV4-11): Dose-dependent effect; Ki (Bcl-2-like protein 1): 33 µM |
| CC(C)(C)c1ccc(S(=O)(=O)Nc2cc(SCC(=O)O)c(O)c3ccccc23)cc1 | 8.73 |  |  |
| COC(=O)CSc1cc(NS(=O)(=O)c2ccc(Br)cc2)c2ccccc2c1O | 14.9 |  | Activity (K562): Dose-dependent effect; Activity (HL-60 [2]): Dose-dependent effect; Activity (MV4-11): Dose-dependent effect |
| O=C(O)CSc1cc(NS(=O)(=O)c2ccc(-c3ccc(Cl)cc3)cc2)c2ccccc2c1O | 0.88 |  | Ki [1]: 6.11 µM; inhibition [4]: inactive; Activity (K562): Dose-dependent effect; Activity (HL-60 [2]): Dose-dependent effect; Activity (MV4-11): Dose-dependent effect |
| O=C(O)CSc1cc(NS(=O)(=O)c2ccc(Br)cc2)ccc1O | > 100 | 283 |  |
| O=C(O)CSc1cc(NS(=O)(=O)c2ccccc2Br)c2ccccc2c1O | 6.18 |  |  |
| NC(=O)CSc1cc(NS(=O)(=O)c2ccc(Br)cc2)c2ccccc2c1O | 3.87 |  |  |
| CC(C)c1ccc(S(=O)(=O)Nc2cc(SCC(=O)O)c(O)c3ccccc23)cc1 | 4 |  |  |
| O=C(O)CSc1cc(NS(=O)(=O)Cc2ccc(Cl)cc2)c2ccccc2c1O | 9.59 |  |  |
| Cc1cs/c(=N\C2CCCCC2)n1/N=C/c1ccc(O)c(O)c1O |  |  | IC50 [6]: 4.72 µM; IC50 (Bcl-2-like protein 1): > 50 µM |
| O=C(O)CSc1cc(NS(=O)(=O)c2cccc(-c3ccccc3)c2)c2ccccc2c1O | 2.31 |  | Ki [1]: 7.85 µM; Activity (K562): Dose-dependent effect; Activity (HL-60 [2]): Dose-dependent effect; Activity (MV4-11): Dose-dependent effect; Ki (Bcl-2-like protein 1): 15.1 µM |
| COc1c(SCC(=O)O)cc(NS(=O)(=O)c2ccc(-c3ccccc3)cc2)c2ccccc12 | > 100 | 20 |  |
| O=C(O)CSc1cc(NC(=O)c2ccc(Br)cc2)c2ccccc2c1O | 45.1 |  |  |
| CCc1ccc(S(=O)(=O)Nc2cc(SCC(=O)O)c(O)c3ccccc23)cc1 | 8.68 |  |  |
| O=C(O)CSc1cc(NS(=O)(=O)c2ccc(Oc3ccc(F)cc3)cc2)c2ccccc2c1O | 0.9 | 0.29 |  |
| O=C(O)CSc1cc(NS(=O)(=O)c2ccccc2-c2ccccc2)c2ccccc2c1O | 9.9 |  | Ki [1]: 23.8 µM; Ki (Bcl-2-like protein 1): 48.2 µM |
| CS(=O)(=O)Nc1cc(SCC(=O)O)c(O)c2ccccc12 | > 100 | 74.9 |  |
| O=C(O)CSc1cc(NS(=O)(=O)c2ccc(Oc3ccccc3)cc2)c2ccccc2c1O |  |  | Ki [1]: 7.56 µM; inhibition [7]: 61%; inhibition [4]: inactive; Activity (HL-60 [8]): Active; inhibition [9]: 23%; Activity (HL-60 [10]): Dose-dependent effect; Activity (HL-60 [11]): Dose-dependent effect; inhibition [12]: Dose-dependent effect; Activity (K562): Dose-dependent effect; Activity (HL-60 [2]): Dose-dependent effect; Activity (MV4-11): Dose-dependent effect; Ki (Bcl-2-like protein 1): 10.6 µM |
| O=C(O)CSc1cc(NS(=O)(=O)N2CCN(c3ccccc3)CC2)c2ccccc2c1O | 16.2 | 2.22 |  |
| O=S(=O)(Nc1cc(SCc2nnn[nH]2)c(O)c2ccccc12)c1ccc(Oc2ccccc2)cc1 |  | 0.21 | Activity (HL-60 [10]): Dose-dependent effect; Activity (K562): Dose-dependent effect; Activity (HL-60 [2]): Dose-dependent effect; Activity (MV4-11): Dose-dependent effect |
| O=C(O)CSc1cc(NS(=O)(=O)c2ccc(-c3ccc(F)cc3F)cc2)c2ccccc2c1O | 0.92 | 0.24 |  |
| CC1(C)CCC(c2ccc(Cl)cc2)=C(CN2CCN(c3ccc(C(=O)NS(=O)(=O)c4ccc(N[C@H](CCN5CCOCC5)CSc5ccccc5)c(S(=O)(=O)C(F)(F)F)c4)cc3)CC2)C1 |  |  | inhibition [13]: Active; inhibition [14]: inactive |

| Structure (SMILES) | IC50 [3] [µM] | Ki [5] [µM] | also measured |
| --- | --- | --- | --- |
| O=C(O)CSc1cc(NS(=O)(=O)c2ccc(Cl)cc2)c2ccccc2c1O | 2.7 |  |  |
| O=C(O)CSc1cc(NS(=O)(=O)c2ccc(-c3ccccc3)cc2)c2ccccc2c1O | 2.03 |  | Ki [1]: 8.82 µM; Activity (K562): Dose-dependent effect; Activity (HL-60 [2]): Dose-dependent effect; Activity (MV4-11): Dose-dependent effect; Ki (Bcl-2-like protein 1): 8.05 µM |
| CCCCSc1cc(NS(=O)(=O)c2ccc(Br)cc2)c2ccccc2c1O |  | > 27 |  |
| COc1c(I)cc(C=O)c2ccccc12 |  |  | Ratio Ki (Homo sapiens): 16; Ki (Bcl-2-like protein 1): > 15 µM |
| COc1c(CCCCO)cc(NS(=O)(=O)c2ccc(Br)cc2)c2ccccc12 | > 100 | > 27 |  |
| COc1ccc(S(=O)(=O)Nc2cc(SCC(=O)O)c(O)c3ccccc23)cc1 | 7.17 | 9.31 |  |
| O=C(O)CCSc1cc(NS(=O)(=O)c2ccc3ccccc3c2)c2ccccc2c1O | 5.03 |  |  |
| O=C(O)CSc1cc(NS(=O)(=O)c2ccc(F)cc2)c2ccccc2c1O | 5.01 |  |  |
| O=S(=O)(Nc1ccc(O)c2ccccc12)c1ccccc1 |  | > 27 |  |
| O=C(O)CCSc1cc(NS(=O)(=O)c2cccc3ccccc23)c2ccccc2c1O | 64.9 | > 27 |  |
| COc1c(SCC(N)=O)cc(NS(=O)(=O)c2ccc(Br)cc2)c2ccccc12 | > 100 | > 27 |  |
| O=C(O)CSc1cc(NS(=O)(=O)c2cc3ccccc3s2)c2ccccc2c1O | 7.5 |  |  |
| O=C(O)CSc1cc(CNS(=O)(=O)c2ccccc2)c2ccccc2c1O | 30.2 | 64.8 |  |
| O=S(=O)(Nc1cc(CCCO)c(O)c2ccccc12)c1ccc(Br)cc1 | 11 | 3.79 |  |
| O=C(O)CSc1cc(NC(=O)Cc2ccccc2)c2ccccc2c1O | 63.8 | 59.4 |  |
| O=C(O)CSc1cc(NS(=O)(=O)c2ccccc2)c2ccccc2c1O | 12.6 |  |  |
| O=S(=O)(Nc1cc(CCCCO)c(O)c2ccccc12)c1ccc(Br)cc1 | 19.7 |  |  |
| CC(=O)Oc1c(SCC(=O)O)cc(NS(=O)(=O)c2ccc(Br)cc2)c2ccccc12 | 26.8 | 34 |  |
| O=C(O)CSc1cc(NS(=O)(=O)c2cccc(Br)c2)c2ccccc2c1O | 9.68 |  |  |
| COC(=O)CSc1cc(NS(=O)(=O)c2ccc(Br)cc2)c2ccccc2c1OC | > 100 | > 27 | inhibition [4]: inactive; Activity (K562): Dose-dependent effect; IC50 (K562; K562, 72 h): > 50 µM; Activity (HL-60 [2]): Dose-dependent effect; IC50 (HL-60 [2]; HL-60, 72 h): > 50 µM; Activity (MV4-11): Dose-dependent effect; IC50 (MV4-11; MV4-11, 72 h): > 50 µM |
| COc1c(SCC(=O)O)cc(NS(=O)(=O)c2cccc(-c3ccccc3)c2)c2ccccc12 | 58.4 | 24.2 |  |
| O=S(=O)(Nc1cc(SCc2nnn[nH]2)c(O)c2ccccc12)c1ccc(Br)cc1 | 1.5 | 1.01 | Activity (K562): Dose-dependent effect; Activity (HL-60 [2]): Dose-dependent effect; Activity (MV4-11): Dose-dependent effect |
